Screening results (PubChem BioAssay)
PG9 binder = PG9 antibody binding by small molecule; TR-FRET gp120-PG9 antibody binding; inhibition, % at 6.7 µM; 360,000 tested, 0.43% active; in the data active means inhibition above about 8.5%
NR1D1 modulator = Rev-erb alpha (human) modulation. P20393. Rev-erbα–FITC-DNA binding, fluorescence polarization, 90 min. 370,000 tested, 0.79% active. activity, % at 10 µM. AID 1259318;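 active means activity above about 14%, limit read from the data; passing the limit was not always enough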
Target sequence (P20393 whole entry, looked up): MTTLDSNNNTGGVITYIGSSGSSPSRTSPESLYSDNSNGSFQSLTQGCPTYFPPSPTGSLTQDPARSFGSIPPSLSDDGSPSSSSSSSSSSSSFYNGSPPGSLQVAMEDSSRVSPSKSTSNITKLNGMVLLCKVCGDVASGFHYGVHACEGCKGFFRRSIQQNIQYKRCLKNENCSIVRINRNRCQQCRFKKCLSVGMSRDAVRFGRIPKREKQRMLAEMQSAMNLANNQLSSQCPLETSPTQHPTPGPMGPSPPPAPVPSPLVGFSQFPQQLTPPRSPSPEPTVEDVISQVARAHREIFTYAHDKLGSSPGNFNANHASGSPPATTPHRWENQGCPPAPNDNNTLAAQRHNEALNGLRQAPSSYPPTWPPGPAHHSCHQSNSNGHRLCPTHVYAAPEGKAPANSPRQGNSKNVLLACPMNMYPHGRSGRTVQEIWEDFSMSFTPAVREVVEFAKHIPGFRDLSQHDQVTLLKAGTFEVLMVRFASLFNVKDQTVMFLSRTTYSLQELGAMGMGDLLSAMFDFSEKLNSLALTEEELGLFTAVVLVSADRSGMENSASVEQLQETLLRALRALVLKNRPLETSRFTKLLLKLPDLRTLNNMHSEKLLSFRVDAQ
NR2E3 ag-1 = activates human photoreceptor nuclear receptor NR2E3; GST-NR2E3/biotin-RetCOR TR-FRET, 1536-well; 320,000 tested, 0.12% active; AID 2300; Q9Y5X4; inhibition of corepressor binding, % at 4.78 µM;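 active means percent inhibition above the cutoff of mean plus 3 SD of all tested compounds, set per screening campaign, cut at about 20% in these data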
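System: GST-tagged NR2E3 plus biotinylated RetCOR corepressor; Amount: 1.35 nM GST-tagged NR2E3 final; Dosing: single nominal compound dose of 4.8 µM; Schedule: 5 h incubation at 4 °C; Technique: TR-FRET with europium anti-GST and streptavidin-D2, 340 nm excitation; Controls: biotin wells as high control, 0.6% DMSO wells as low control.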
NR2E3 ag-2 = agonists of human NR2E3 nuclear receptor | CHO-S Gal4-NCOR/VP16-NR2E3 two-hybrid, luciferase | Q9Y5X4 | 360,000 tested, 0.35% active | inhibition of corepressor binding, % at 3.98 µM | AID 602229;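 active means inhibition above the mean of all tested compounds plus 3 SD, cut at about 70% in these data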;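 further: higher means lower luciferase signal from less NR2E3 corepressor binding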
NR1D1 mod conf = Rev-erb alpha (human) modulation, hit confirmation; shares compounds with NR1D1 modulator; Rev-erb alpha FITC-DNA binding, fluorescence polarization, 90 min; activation, % at 25 µM; 3,000 tested, 61% active; AID 1259319;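 active means activation at or above a set limit, or at least 3 SD above the negative control mean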
RORg DNA counter = affects RORgamma DNA binding in a Rev-erb alpha counter-screen. shares compounds with NR1D1 modulator. purified RORgamma protein-FITC-DNA binding, fluorescence polarization. IC50, µM. 910 tested, 8% active. AID 1259320;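 active means Compounds whose fitted half-maximal concentration for disrupting protein-DNA binding is below 10 micromolar; the record names Rev-erb in its text, so the target is in doubt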
Large screens that a line does not name were inactive (follow-up assays come after a bar, where shown); ! = not confirmed by another sample. Sampled rows, rich in hits. Any-hit rate of the full collection: about 1.4%.

CC(=O)c1ccc(OC(=O)CN2C(=O)c3ccccc3C2=O)cc1	none
CCC1(c2ccc(F)cc2)NC(=O)N(CC(=O)Nc2ccc(-c3nc4ccc(C)cc4s3)cc2)C1=O (centres undefined)	NR1D1 modulator 41 | NR1D1 mod conf inactive
CCCCC(CC(O)COCCC)c1n[nH]c(=S)n1-c1ccccc1 (centres undefined)	none
Cn1nc(C(F)(F)F)c(/C=N/OC(=O)c2ccccc2)c1SCc1ccc(Cl)cc1	none
Fc1ccc(-c2nc3ccccc3c3nc4ccccc4n23)cc1	NR1D1 modulator 26 | NR1D1 mod conf 19
Cc1ccc2c(n1)sc1c(-c3ccccc3)c(C#N)c(N)nc12	NR1D1 modulator 49.0 | NR1D1 mod conf 38.0 | RORg DNA counter inactive
COc1ccc(C2CC(c3ccccc3O)=NN2C(=O)c2ccccc2)cc1OC (centres undefined)	none
Cc1cc(C)c2c(C)c(C(=O)NCc3ccc(S(N)(=O)=O)cc3)oc2c1	NR1D1 modulator 28 | NR1D1 mod conf 20
CCCc1nc2sc3c(=O)n(N)cnc3c2c2c1CCCC2	NR1D1 modulator 37.2 | NR1D1 mod conf inactive
CC(=O)Nc1ccc(S(=O)(=O)N2C(=O)c3cccc4cccc2c34)cc1	NR1D1 modulator 33 (no result: NR2E3 ag-2) | NR1D1 mod conf inactive
O=C(CCn1c(=S)[nH]c2cc3c(cc2c1=O)OCO3)NCc1ccccc1Cl	none
NC(=O)c1cc2ccccc2o/c1=N\NC(=O)c1ccccc1O	NR1D1 modulator 21 | NR1D1 mod conf inactive
COc1ccc(Cn2ccc3ccc(-c4ccc5ccn(C(=O)c6ccccc6C)c5c4)cc32)cc1	none (no result: PG9 binder, NR2E3 ag-1, NR2E3 ag-2)
CCN(CC)S(=O)(=O)c1ccc(N2CCOCC2)c(NC(=O)c2cccc3c(=O)c(C)c(-c4ccccc4)oc23)c1	none
CCCCN(C(=O)c1ccc(-c2ccc(Cl)cc2)o1)c1c(N)n(CC(C)C)c(=O)[nH]c1=O	NR1D1 modulator 18 | NR1D1 mod conf inactive
CCOc1ccc(NC(=O)Cn2cc(C(C)=O)c3ccccc32)cc1	NR1D1 modulator 29 | NR1D1 mod conf inactive
CC(C)(C)NC(=O)COC(=O)/C=C/c1ccc(F)cc1	none
C=CCn1c(SCC(=O)Nc2cc(C)on2)nc2sc(C)c(C)c2c1=O	NR1D1 modulator 54 | NR1D1 mod conf 53 | RORg DNA counter inactive
CCN(CC)C(=O)CSc1nc(C)cc(-c2cccs2)c1C#N	NR1D1 modulator 78 | NR1D1 mod conf 51 | RORg DNA counter inactive
Cc1oc2c(C)c(O)ccc2c(=O)c1-c1ccc2ccccc2n1	NR1D1 modulator 23 | NR1D1 mod conf 20
CCc1ccc(NC(=O)CCc2nc3sc4c(c3c(=O)[nH]2)CCCC4)cc1	NR1D1 modulator 19 | NR1D1 mod conf inactive
Cc1cc2[nH]c(=O)c(=O)[nH]c2cc1S(=O)(=O)N1CCC(C)CC1	none
O=S(=O)(N1CCCCC1)N1CCN(CC(O)COc2ccc3cc(Br)ccc3c2)CC1 (centres undefined)	PG9 binder 12, NR1D1 modulator 100 | NR1D1 mod conf 49 | RORg DNA counter inactive
CCCc1nnc(SCC(=O)O)n1/N=C/c1ccc2c(c1)OCO2	none
O=C(Nc1ccc(Oc2ncnc3cc(Cl)ccc23)nc1)c1cccs1	NR1D1 modulator 55 | NR1D1 mod conf 27
COC(=O)C1=C(C)NC(C)=C(C(=O)OC)C1c1ccc(NC(C)=O)cc1	none
CCc1nnc(NC(=O)Cc2ccc(OC)cc2)s1	none
CC1(C)Cc2c(sc3c2c(N)nc(=S)n3Cc2ccc(Br)cc2)CO1	NR1D1 modulator 135.4 | NR1D1 mod conf 94.9 | RORg DNA counter inactive
C(=N\n1cnnc1SCc1ccccc1)/c1ccco1	none
N#CCOc1ccccc1CNC[C@H]1O[C@@H](n2cnc(C(N)=O)n2)[C@H](O)[C@@H]1O	NR1D1 modulator 16.3 (no result: NR2E3 ag-1) | NR1D1 mod conf inactive
COc1ccc(CCC(=O)Nc2cc(S(=O)(=O)N3CCOCC3)ccc2OC(C)C)cc1	none
COc1ccc(N2CCN(C(=O)c3ccc(Cn4c(=S)[nH]c5ccc(N6CCOCC6)cc5c4=O)cc3)CC2)cc1	NR1D1 modulator 42 | NR1D1 mod conf inactive
Cc1cc(Br)cn2c(Cc3ccccc3C(F)(F)F)c(-c3ccccc3)nc12	NR1D1 modulator 22 (no result: NR2E3 ag-1) | NR1D1 mod conf 11
COc1ccccc1-c1nc(SCC(=O)N(C)c2ccccc2)c2c(=O)n(C)c(=O)n(C)c2n1	NR1D1 modulator 81 | NR1D1 mod conf 46 | RORg DNA counter inactive
Cc1nc(SCC(=O)Nc2ccc(C)c(F)c2)c2oc3ccccc3c2n1	NR1D1 modulator 778.9 | NR1D1 mod conf 682.2
CNc1oc(-c2ccc(F)cc2)nc1S(=O)(=O)c1ccccc1	NR1D1 modulator 34.4 | NR1D1 mod conf inactive
O=C1c2ccccc2NC(c2ccc(-c3cccc(F)c3)o2)N1O (centres undefined)	none
CC1(C)C=C2C(N(CC3CC3)C(=N)N2C(=O)OCc2ccccc2)n2c(=O)n(-c3ccccc3)c(=O)n21 (centres undefined)	none (no result: PG9 binder, NR2E3 ag-1, NR2E3 ag-2)
Cc1c(Cl)cccc1NC(=O)Cn1cc(C(F)(F)F)cc(Cl)c1=O	NR1D1 modulator 43.6 | NR1D1 mod conf 42.7 | RORg DNA counter inactive
Cc1ccc(OCCNC(=O)CCc2nc3sc4c(c3c(=O)[nH]2)CCCC4)cc1	NR1D1 modulator 20 | NR1D1 mod conf inactive
COc1ccc(S(=O)(=O)N2CCOCC2)cc1NC(=O)c1cccc2c(=O)c(C)c(-c3ccccc3)oc12	NR1D1 modulator 68.9 | NR1D1 mod conf 37.1
O=C(NN1C(=O)/C(=C/c2ccc(O)cc2)SC1=S)c1cccc(O)c1	NR1D1 modulator 27 | NR1D1 mod conf inactive
CC(C)NC(=O)CSc1nc(-c2cccs2)cc(-c2ccccc2)c1C#N	NR1D1 modulator 60 | NR1D1 mod conf 47 | RORg DNA counter inactive
COc1ccc(N(Cc2cc3cccc(C)c3[nH]c2=O)S(=O)(=O)c2ccc(Cl)cc2)cc1	NR1D1 modulator 21 | NR1D1 mod conf inactive
Fc1ccc(-[n+]2nc(Nc3ccccc3)sc2-c2ccc(OCc3ccccc3)cc2)cc1	NR1D1 modulator 156 | NR1D1 mod conf inactive
CCn1c(C(=O)O)c(CC(=O)NC2CCCCCC2)c2ccccc21	none
CCOc1cc(-c2noc(N)c2C(=O)OC)cc(OCC)c1OCC	none
COC(=O)c1ccc(/C=C2/SC(=S)N(CCCC(=O)Nc3ccc(O)cc3)C2=O)cc1	none
Cc1nc2c(C)cccn2c(=O)c1NC(=O)c1cccc2ccccc12	NR1D1 modulator 28.7 | NR1D1 mod conf inactive
COc1cc(/C=C2\SC(=S)N(NC(=O)c3ccccc3O)C2=O)ccc1O	none
O=C(CCCCn1c(=O)[nH]c2ccccc2c1=O)N1CCN(c2cccc(C(F)(F)F)c2)CC1	none
Cn1c(SCC(=O)Nc2nc3ccccc3s2)nnc1-c1ccccc1	none
